In ChEMBL document CHEMBL4033629, “Synthesis, biological evaluation and molecular modeling of 2-Hydroxyisoquinoline-1,3-dione analogues as inhibitors of HIV reverse transcriptase associated ribonuclease H and polymerase” (Eur J Med Chem, 2017):
Activity calls are given as the source filed them. The rule behind the calls is not given here.

How the values were obtained:
[1] = Inhibition of full length HIV RT-RNase H activity using 18-nucleotide 3'-fluorescein-labeled RNA/5'-dabsyl-labeled DNA hybrid as substrate; design: species or system Human immunodeficiency virus
Procedure, shortened: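 Duplex substrate reports random internal RNA cleavage. A known RNase H inhibitor served as positive control. IC50 is the concentration giving 50% inhibition, reported as the mean of two or three independent experiments.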

[2] = Inhibition of full length HIV reverse transcriptase polymerase activity; design: species or system Human immunodeficiency virus
Procedure, shortened: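 RT was pre-incubated with primer-template duplex before compound was tested. The IC50 is the concentration giving 50% inhibition. It is reported as mean ± SD from three independent experiments for some analogues, and as the mean of two independent experiments for others.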

[3] = system: Human immunodeficiency virus 1; assay: Antiviral activity against HIV1 3B infected in human CEM-SS cells assessed as inhibition of viral-induced cytopathic effect at 10 uM by colorimetric method; type: functional, cell-based
Procedure, shortened: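 CEM-SS cells were mixed with HIV-1 IIIB and test compound at 10 µM and incubated 6 days. Virus was pre-titered so that virus control wells lost 70 to 95% of cell viability. Each plate had cell-only, virus, compound toxicity and compound colorimetric control wells. Protection from virus-induced cytopathic effect was read colorimetrically.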

For `O=C1Cc2cc(-c3cccc4c3sc3ccccc34)ccc2C(=O)N1O`, the IC50 [1] was 1800 nM, the IC50 [2] was 1600 nM and the Activity [3] was “inactive”.

In the case of `O=C1Cc2c(Cc3ccc(Br)cc3)cccc2C(=O)N1O`, the IC50 [1] is reported as 600 nM, the IC50 [2] is reported as 1400 nM and the Activity [3] is reported as “inactive”.

For `O=C(Cc1ccccc1)Nc1ccc2c(c1)CC(=O)N(O)C2=O`, the IC50 [1] was 200 nM, the IC50 [2] was 1400 nM and the Activity [3] was “inactive”.

In the case of `O=C1Cc2cc(-c3ccc4c(c3)OCO4)ccc2C(=O)N1O`, the IC50 [1] is reported as 1200 nM, the IC50 [2] is reported as 1700 nM and the Activity [3] is reported as “inactive”.

For `O=C(Cc1ccc(F)cc1)Nc1ccc2c(c1)CC(=O)N(O)C2=O`, the IC50 [1] was 300 nM, the IC50 [2] was 1700 nM and the Activity [3] was “inactive”.

With `COc1cc2c(cc1-c1ccc(F)cc1F)CC(=O)N(O)C2=O` the IC50 [1] was 1600 nM, the IC50 [2] was 2900 nM and the Activity [3] was “inactive”.

In the case of `COc1cc2c(cc1-c1ccco1)CC(=O)N(O)C2=O`, the IC50 [1] is reported as 1600 nM, the IC50 [2] is reported as 6200 nM and the Activity [3] is reported as “inactive”.

For `COc1cc2c(cc1-c1ccccc1)CC(=O)N(O)C2=O`, the IC50 [1] was 1300 nM, the IC50 [2] was 8100 nM and the Activity [3] was “inactive”.

In the case of `O=C1Cc2cc(-c3ccoc3)ccc2C(=O)N1O`, the IC50 [1] is reported as 1400 nM, the IC50 [2] is reported as 2000 nM and the Activity [3] is reported as “inactive”.

With `O=C1Cc2cc(-c3ccco3)ccc2C(=O)N1O` the IC50 [1] was 1100 nM, the IC50 [2] was 1500 nM and the Activity [3] was “inactive”.

With `O=C1Cc2ccc(-c3ccc(F)c(F)c3)cc2C(=O)N1O` the IC50 [1] was 2000 nM, the IC50 [2] was 2800 nM and the Activity [3] was “inactive”.

In the case of `O=C1Cc2cc(-c3ccc(F)c(F)c3)ccc2C(=O)N1O`, the IC50 [1] is reported as 1300 nM, the IC50 [2] is reported as 2100 nM and the Activity [3] is reported as “inactive”.

For `O=C1Cc2c(cccc2-c2ccc(F)cc2F)C(=O)N1O`, the IC50 [1] was 1500 nM, the IC50 [2] was 25000 nM and the Activity [3] was “inactive”.

In the case of `O=C1Cc2c(Cc3ccc(C(F)(F)F)cc3)cccc2C(=O)N1O`, the IC50 [1] is reported as 830 nM, the IC50 [2] is reported as 7400 nM and the Activity [3] is reported as “inactive”.

With `O=C1Cc2ccc(-c3ccco3)cc2C(=O)N1O` the IC50 [1] was 1200 nM, the IC50 [2] was 1300 nM and the Activity [3] was “inactive”.

With `COc1cc2c(cc1-c1ccc(F)cc1)CC(=O)N(O)C2=O` the IC50 [1] was 1400 nM, the IC50 [2] was 3700 nM and the Activity [3] was “inactive”.

For `O=C(Nc1ccc2c(c1)CC(=O)N(O)C2=O)c1ccccc1`, the IC50 [1] was 200 nM, the IC50 [2] was 400 nM and the Activity [3] was “inactive”.

With `O=C1Cc2c(cccc2-c2ccccc2)C(=O)N1O` the IC50 [1] was 1400 nM, the IC50 [2] was > 25000 nM and the Activity [3] was “inactive”.

For `O=C1Cc2ccc(I)cc2C(=O)N1O`, the IC50 [1] was 1400 nM, the IC50 [2] was 1900 nM and the Activity [3] was “inactive”.

For `O=C1Cc2ccc(-c3cccs3)cc2C(=O)N1O`, the IC50 [1] was 1700 nM, the IC50 [2] was 2500 nM and the Activity [3] was “inactive”.

With `Cc1ccc(Cc2cccc3c2CC(=O)N(O)C3=O)cc1` the IC50 [1] was 1000 nM, the IC50 [2] was 8000 nM and the Activity [3] was “inactive”.

For `O=C1Cc2ccc(-c3cc4ccccc4o3)cc2C(=O)N1O`, the IC50 [1] was 900 nM, the IC50 [2] was 1600 nM and the Activity [3] was “inactive”.

For `O=C(Nc1ccc2c(c1)CC(=O)N(O)C2=O)c1ccc(F)cc1`, the IC50 [1] was 200 nM, the IC50 [2] was 800 nM and the Activity [3] was “inactive”.

With `O=C1Cc2c(cccc2-c2ccco2)C(=O)N1O` the IC50 [1] was 2000 nM, the IC50 [2] was 2100 nM and the Activity [3] was “inactive”.

For `O=C1Cc2cc(-c3csc4ccccc34)ccc2C(=O)N1O`, the IC50 [1] was 1100 nM, the IC50 [2] was 1300 nM and the Activity [3] was “inactive”.

In the case of `O=C1Cc2cc(-c3cc4ccccc4o3)ccc2C(=O)N1O`, the IC50 [1] is reported as 1100 nM, the IC50 [2] is reported as 1500 nM and the Activity [3] is reported as “inactive”.

With `O=C1Cc2cc(-c3cccs3)ccc2C(=O)N1O` the IC50 [1] was 1700 nM, the IC50 [2] was 1700 nM and the Activity [3] was “inactive”.

For `O=C1Cc2c(Cc3ccc(F)cc3F)cccc2C(=O)N1O`, the IC50 [1] was 820 nM, the IC50 [2] was 9300 nM and the Activity [3] was “inactive”.
